1 compound from ChEMBL document CHEMBL4376814, “Novel cyclin-dependent kinase 9 (CDK9) inhibitor with suppression of cancer stemness activity against non-small-cell lung cancer” (Eur J Med Chem, 2019) can be followed below.

Molecules are shown by their SMILES.

One assay deals with NCI-H1299. Nature of the assay: Antiproliferative activity against human H1299 cells assessed as inhibition of cell viability after 72 hrs by CCK-8 assay. Particulars: NCI-H1299, 72 h. In kind it is functional, cell-based. In short, it runs like this:
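Cells kept at 37 °C, 5% CO2 in DMEM or RPMI-1640 with 10% FBS and 1% penicillin/streptomycin, then seeded at 3000 cells/well (adherent) or 10,000 cells/well (suspension). Exposed to a range of concentrations for 72 h. CCK-8 added for 1-4 h before reading A450. […] Three independent experiments.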
A general note: Tetrazolium assays rely on reduction of a dye to a coloured formazan, in cell work by metabolically active cells.

For assay [1], the target named is Serine/threonine-protein kinase BRSK1 (Homo sapiens) (UniProt Q8TDC3). Nature of the assay: Inhibition of recombinant human BrSK1 (2 to end residues) at 1 uM using KKKVSRSGLYRSPSMPENLNRPR as substrate measured after 40 mins in presence of [gamma33P]ATP by scintillation counting method relative to control.
In assay [2] the target is Calcium/calmodulin-dependent protein kinase type 1G (Homo sapiens) (UniProt Q96NX5). In words: Inhibition of full-length recombinant human CaMK1 gamma at 1 uM using KKLRRTLSFAEPG as substrate measured after 40 mins in presence of [gamma33P]ATP by scintillation counting method relative to control. The procedure, abridged:
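Percent inhibition of kinase activity at a single compound concentration, measured by the outsourced Eurofins KinaseProfiler panel. Values are the mean of two independent experiments.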

In assay [3] the target is Muscle, skeletal receptor tyrosine-protein kinase (Homo sapiens) (UniProt O15146). Nature of the assay: Inhibition of recombinant human MUSK (530 to end residues) at 1 uM using myelin basic protein as substrate measured after 40 mins in presence of [gamma33P]ATP by scintillation counting method relative to control.
For assay [4], the target named is Myosin-IIIb (Homo sapiens) (UniProt Q8WXR4). Nature of the assay: Inhibition of recombinant human MYO3B (1 to 326 residues) at 1 uM using RLGRDKYKTLRQIRQ as substrate measured after 40 mins in presence of [gamma33P]ATP by scintillation counting method relative to control.
Assay [5] addresses Calcium/calmodulin-dependent protein kinase type II subunit gamma (Homo sapiens) (UniProt Q13555). In words: Inhibition of recombinant full-length human CaMK2gamma (1 to 330 residues) at 1 uM using calmodulin as substrate measured after 40 mins in presence of [gamma33P]ATP by scintillation counting method relative to control.
The target of assay [6] is Cyclin-dependent kinase 5/CDK5 activator 1 (Homo sapiens) (UniProt Q00535+Q15078). Nature of the assay: Inhibition of recombinant full-length human CDK5/p35 at 1 uM using Histone H1 as substrate measured after 40 mins in presence of [gamma33P]ATP by scintillation counting method relative to control. The format is protein-complex assay.
Assay [7] addresses Casein kinase I isoform gamma-2 (Homo sapiens) (UniProt P78368). Nature of the assay: Inhibition of recombinant human CK1gamma2 (18 to end residues) at 1 uM using KRRRALS(p)VASLPGL as substrate measured after 40 mins in presence of [gamma33P]ATP by scintillation counting method relative to control.
The subject of assay [8] is Casein kinase I isoform gamma-3 (Homo sapiens), Q9Y6M4 [UNDEFINED MUTATION]. Nature of the assay: Inhibition of recombinant human CK1gamma3 K91E/R174G/E302D mutant (1 to 330 residues) at 1 uM using KRRRALS(p)VASLPGL as substrate measured after 40 mins in presence of [gamma33P]ATP by scintillation counting method relative to control. In short, it runs like this: (§1)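 Single-point inhibition at 1 µM was measured in the Eurofins KinaseProfiler panel. Values are the mean of two independent experiments.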

The test system of assay [9] is Ribosomal protein S6 kinase beta-1 (Homo sapiens), P23443 [T412E]. In words: Inhibition of recombinant full-length human p70S6K (1 to 421 residues) T412E mutant at 1 uM using KKRNRTLTV as substrate measured after 40 mins in presence of [gamma33P]ATP by scintillation counting method relative to control.
Assay [10] has as its target Protein kinase C beta type (Homo sapiens) (UniProt P05771). In words: Inhibition of recombinant human PKCbeta1 (2 to end residues) at 1 uM using histone H1 as substrate measured after 40 mins in presence of [gamma33P]ATP by scintillation counting method relative to control.
Assay [11] relates to Mast/stem cell growth factor receptor Kit (Homo sapiens), P10721 [V560G]. In words: Inhibition of recombinant human cKit (544 to end residues) V560G mutant at 1 uM using GGMEDIYFEFMGGKKK as substrate measured after 40 mins in presence of [gamma33P]ATP by scintillation counting method relative to control. In short, it runs like this:
as §1

Assay [12] has as its target Serine/threonine-protein kinase DCLK2 (Homo sapiens) (UniProt Q8N568). Nature of the assay: Inhibition of recombinant human DCAMKL2 (376 to end residues) at 1 uM using KKLNRTLSFAEPG as substrate measured after 40 mins in presence of [gamma33P]ATP by scintillation counting method relative to control. In short, it runs like this:
as §1

Assay [13] deals with Protein kinase C theta type (Homo sapiens) (UniProt Q04759). In words: Inhibition of recombinant full-length human PKCtheta at 1 uM using histone H1as substrate measured after 40 mins in presence of [gamma33P]ATP by scintillation counting method relative to control.
Assay [14] has as its target Protein kinase C zeta type (Homo sapiens) (UniProt Q05513). Nature of the assay: Inhibition of recombinant human PKCzeta (2 to end residues) at 1 uM using ERMRPRKRQGSVRRRV as substrate measured after 40 mins in presence of [gamma33P]ATP by scintillation counting method relative to control. In short, it runs like this:
as §1

Assay [15] deals with Serine/threonine-protein kinase 32C (Homo sapiens) (UniProt Q86UX6). In words: Inhibition of recombinant full-length human STK32C at 1 uM using casein as substrate measured after 120 mins in presence of [gamma33P]ATP by scintillation counting method relative to control.
The target of assay [16] is Serine/threonine-protein kinase TBK1 (Homo sapiens) (UniProt Q9UHD2). In words: Inhibition of recombinant full-length human TBK1 at 1 uM using KRRRALS(p)VASLPGL as substrate measured after 40 mins in presence of [gamma33P]ATP by scintillation counting method relative to control. In short, it runs like this: as §1
The target of assay [17] is Tau-tubulin kinase 1 (Homo sapiens) (UniProt Q5TCY1). Nature of the assay: Inhibition of recombinant human TTBK1 (1 to 479 residues) at 1 uM using casein as substrate measured after 40 mins in presence of [gamma33P]ATP by scintillation counting method relative to control.
Assay [18] deals with PI3K p110 beta/p85 alpha (Homo sapiens) (UniProt P27986+P42338). In words: Inhibition of recombinant full-length human PI3K p110beta/p85alpha at 1 uM using phosphatidylinositol-4, 5-bisphosphate as substrate measured after 40 mins by fluorescence assay relative to control. In kind it is protein-complex assay.
For the next assay, the species on record is Homo sapiens. In words: Inhibition of recombinant full-length human PI3K p110alpha/p65alpha (1 to 571 residues) at 1 uM using phosphatidylinositol-4, 5-bisphosphate as substrate measured after 40 mins by HTRF assay relative to control. In short, it runs like this:
as §1
(In TR-FRET formats the signal depends on donor and acceptor labels being close together.)

Assay [19] addresses Phosphatidylinositol 4-phosphate 5-kinase type-1 alpha (Homo sapiens) (UniProt Q99755). Nature of the assay: Inhibition of recombinant full-length human PIP5K1alpha at 1 uM using phosphatidylinositol 4-phosphate as substrate measured after 40 mins by HTRF assay relative to control.

Chain of Serine/threonine-protein kinase TBK1 (Homo sapiens) (Q9UHD2 whole entry, the tested form may be a part): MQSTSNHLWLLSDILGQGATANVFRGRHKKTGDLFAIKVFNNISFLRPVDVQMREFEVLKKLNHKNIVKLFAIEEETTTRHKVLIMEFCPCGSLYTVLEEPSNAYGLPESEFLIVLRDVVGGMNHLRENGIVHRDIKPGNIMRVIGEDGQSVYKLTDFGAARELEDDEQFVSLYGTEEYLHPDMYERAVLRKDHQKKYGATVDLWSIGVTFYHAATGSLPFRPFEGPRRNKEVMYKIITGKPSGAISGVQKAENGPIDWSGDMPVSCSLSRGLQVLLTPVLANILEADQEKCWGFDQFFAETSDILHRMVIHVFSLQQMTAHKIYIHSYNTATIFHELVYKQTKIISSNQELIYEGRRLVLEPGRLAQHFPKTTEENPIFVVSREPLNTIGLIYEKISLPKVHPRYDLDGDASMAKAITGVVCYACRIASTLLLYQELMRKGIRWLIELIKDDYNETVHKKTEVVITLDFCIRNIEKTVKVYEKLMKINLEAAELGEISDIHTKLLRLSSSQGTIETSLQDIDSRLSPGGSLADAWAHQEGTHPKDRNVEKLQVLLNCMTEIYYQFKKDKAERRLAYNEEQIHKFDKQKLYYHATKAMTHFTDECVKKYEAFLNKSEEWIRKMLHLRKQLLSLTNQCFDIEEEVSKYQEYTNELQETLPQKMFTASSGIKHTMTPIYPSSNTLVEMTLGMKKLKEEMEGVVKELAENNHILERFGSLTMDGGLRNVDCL
Chain of Phosphatidylinositol 4-phosphate 5-kinase type-1 alpha (Homo sapiens) (Q99755 whole entry): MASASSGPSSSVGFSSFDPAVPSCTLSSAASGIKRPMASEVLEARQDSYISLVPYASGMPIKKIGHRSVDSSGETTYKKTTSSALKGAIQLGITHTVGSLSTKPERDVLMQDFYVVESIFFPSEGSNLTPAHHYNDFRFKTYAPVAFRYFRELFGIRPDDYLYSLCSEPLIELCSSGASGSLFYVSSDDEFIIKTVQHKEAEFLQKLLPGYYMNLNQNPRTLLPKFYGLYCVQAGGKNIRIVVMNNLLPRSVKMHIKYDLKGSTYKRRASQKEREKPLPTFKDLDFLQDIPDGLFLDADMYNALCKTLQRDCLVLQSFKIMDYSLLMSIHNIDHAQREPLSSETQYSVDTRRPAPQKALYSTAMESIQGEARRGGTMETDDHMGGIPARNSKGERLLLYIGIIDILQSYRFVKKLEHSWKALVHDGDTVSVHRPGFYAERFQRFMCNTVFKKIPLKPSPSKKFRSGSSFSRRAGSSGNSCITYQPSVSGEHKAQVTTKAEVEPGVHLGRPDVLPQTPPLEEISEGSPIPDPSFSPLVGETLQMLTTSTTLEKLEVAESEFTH
Chain of Ribosomal protein S6 kinase beta-1 (Homo sapiens), P23443 [T412E] (P23443 whole entry T412E, looked up, the tested form may be a part): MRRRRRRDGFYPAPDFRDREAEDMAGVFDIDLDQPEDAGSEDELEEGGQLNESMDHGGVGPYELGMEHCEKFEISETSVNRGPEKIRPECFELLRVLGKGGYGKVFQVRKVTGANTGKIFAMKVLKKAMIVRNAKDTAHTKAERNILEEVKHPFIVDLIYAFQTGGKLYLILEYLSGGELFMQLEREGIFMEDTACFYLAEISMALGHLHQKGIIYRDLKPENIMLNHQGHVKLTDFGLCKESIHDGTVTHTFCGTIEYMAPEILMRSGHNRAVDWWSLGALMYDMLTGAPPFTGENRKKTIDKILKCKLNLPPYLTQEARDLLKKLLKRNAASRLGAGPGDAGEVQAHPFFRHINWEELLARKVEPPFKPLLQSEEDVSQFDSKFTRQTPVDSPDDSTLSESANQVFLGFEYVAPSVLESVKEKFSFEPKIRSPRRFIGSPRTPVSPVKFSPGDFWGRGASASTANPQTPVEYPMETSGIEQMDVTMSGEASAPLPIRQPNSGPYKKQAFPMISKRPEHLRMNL
Chain of Myosin-IIIb (Homo sapiens) (Q8WXR4 whole entry, the tested form may be a part): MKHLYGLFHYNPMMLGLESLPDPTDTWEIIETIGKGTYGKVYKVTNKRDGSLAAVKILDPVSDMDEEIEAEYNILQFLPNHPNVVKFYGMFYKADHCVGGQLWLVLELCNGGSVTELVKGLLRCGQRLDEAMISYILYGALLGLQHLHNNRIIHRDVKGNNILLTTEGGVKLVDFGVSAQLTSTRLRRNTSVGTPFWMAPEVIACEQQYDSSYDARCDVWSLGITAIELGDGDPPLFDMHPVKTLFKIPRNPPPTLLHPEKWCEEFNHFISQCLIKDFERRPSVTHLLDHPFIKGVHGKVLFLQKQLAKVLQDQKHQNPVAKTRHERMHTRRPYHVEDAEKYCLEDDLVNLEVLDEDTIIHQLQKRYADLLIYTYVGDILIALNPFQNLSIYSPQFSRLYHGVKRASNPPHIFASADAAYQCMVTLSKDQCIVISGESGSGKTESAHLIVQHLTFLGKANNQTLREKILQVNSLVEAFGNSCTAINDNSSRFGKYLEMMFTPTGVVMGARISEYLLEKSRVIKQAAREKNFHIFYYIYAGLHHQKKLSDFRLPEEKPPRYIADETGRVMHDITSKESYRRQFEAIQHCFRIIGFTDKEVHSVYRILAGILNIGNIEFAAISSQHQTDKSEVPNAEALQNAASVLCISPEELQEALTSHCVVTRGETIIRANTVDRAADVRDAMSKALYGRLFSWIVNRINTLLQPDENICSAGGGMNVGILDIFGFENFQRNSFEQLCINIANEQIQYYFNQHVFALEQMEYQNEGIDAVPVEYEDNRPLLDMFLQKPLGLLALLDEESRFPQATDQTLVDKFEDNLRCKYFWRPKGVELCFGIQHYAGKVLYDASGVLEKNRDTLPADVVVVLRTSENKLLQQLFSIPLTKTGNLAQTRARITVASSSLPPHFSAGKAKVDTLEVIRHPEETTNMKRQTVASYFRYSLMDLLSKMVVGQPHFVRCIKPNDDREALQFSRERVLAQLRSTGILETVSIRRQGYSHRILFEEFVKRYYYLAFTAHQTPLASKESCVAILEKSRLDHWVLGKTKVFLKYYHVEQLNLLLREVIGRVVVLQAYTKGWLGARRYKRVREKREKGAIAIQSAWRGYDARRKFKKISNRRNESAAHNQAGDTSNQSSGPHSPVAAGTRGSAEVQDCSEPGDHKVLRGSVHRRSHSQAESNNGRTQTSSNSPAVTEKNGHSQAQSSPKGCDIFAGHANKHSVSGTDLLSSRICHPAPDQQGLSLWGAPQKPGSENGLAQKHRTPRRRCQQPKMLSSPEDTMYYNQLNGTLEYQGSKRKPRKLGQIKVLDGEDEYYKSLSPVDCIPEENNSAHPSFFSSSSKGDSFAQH
Chain of Serine/threonine-protein kinase BRSK1 (Homo sapiens) (Q8TDC3 whole entry): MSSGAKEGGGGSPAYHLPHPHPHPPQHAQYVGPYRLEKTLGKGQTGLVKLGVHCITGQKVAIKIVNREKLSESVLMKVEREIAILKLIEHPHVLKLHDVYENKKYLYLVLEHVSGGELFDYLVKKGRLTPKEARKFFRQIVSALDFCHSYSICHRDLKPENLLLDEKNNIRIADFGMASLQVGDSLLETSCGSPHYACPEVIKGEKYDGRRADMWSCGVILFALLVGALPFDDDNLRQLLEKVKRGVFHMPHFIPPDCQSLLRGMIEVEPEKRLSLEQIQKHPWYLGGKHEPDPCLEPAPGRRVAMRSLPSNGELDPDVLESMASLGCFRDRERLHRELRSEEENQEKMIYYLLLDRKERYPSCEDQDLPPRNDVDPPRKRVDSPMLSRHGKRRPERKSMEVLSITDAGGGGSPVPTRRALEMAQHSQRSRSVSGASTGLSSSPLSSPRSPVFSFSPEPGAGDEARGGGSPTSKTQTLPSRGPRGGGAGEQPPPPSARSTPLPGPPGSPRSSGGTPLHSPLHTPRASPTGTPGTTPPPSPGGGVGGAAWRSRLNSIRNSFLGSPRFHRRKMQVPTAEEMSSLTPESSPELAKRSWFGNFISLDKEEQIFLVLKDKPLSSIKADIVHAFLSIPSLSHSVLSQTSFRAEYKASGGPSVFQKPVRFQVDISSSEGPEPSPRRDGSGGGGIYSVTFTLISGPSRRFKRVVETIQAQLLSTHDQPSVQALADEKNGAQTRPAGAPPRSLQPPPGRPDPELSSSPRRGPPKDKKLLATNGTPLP
Chain of Mast/stem cell growth factor receptor Kit (Homo sapiens), P10721 [V560G] (P10721 whole entry V560G): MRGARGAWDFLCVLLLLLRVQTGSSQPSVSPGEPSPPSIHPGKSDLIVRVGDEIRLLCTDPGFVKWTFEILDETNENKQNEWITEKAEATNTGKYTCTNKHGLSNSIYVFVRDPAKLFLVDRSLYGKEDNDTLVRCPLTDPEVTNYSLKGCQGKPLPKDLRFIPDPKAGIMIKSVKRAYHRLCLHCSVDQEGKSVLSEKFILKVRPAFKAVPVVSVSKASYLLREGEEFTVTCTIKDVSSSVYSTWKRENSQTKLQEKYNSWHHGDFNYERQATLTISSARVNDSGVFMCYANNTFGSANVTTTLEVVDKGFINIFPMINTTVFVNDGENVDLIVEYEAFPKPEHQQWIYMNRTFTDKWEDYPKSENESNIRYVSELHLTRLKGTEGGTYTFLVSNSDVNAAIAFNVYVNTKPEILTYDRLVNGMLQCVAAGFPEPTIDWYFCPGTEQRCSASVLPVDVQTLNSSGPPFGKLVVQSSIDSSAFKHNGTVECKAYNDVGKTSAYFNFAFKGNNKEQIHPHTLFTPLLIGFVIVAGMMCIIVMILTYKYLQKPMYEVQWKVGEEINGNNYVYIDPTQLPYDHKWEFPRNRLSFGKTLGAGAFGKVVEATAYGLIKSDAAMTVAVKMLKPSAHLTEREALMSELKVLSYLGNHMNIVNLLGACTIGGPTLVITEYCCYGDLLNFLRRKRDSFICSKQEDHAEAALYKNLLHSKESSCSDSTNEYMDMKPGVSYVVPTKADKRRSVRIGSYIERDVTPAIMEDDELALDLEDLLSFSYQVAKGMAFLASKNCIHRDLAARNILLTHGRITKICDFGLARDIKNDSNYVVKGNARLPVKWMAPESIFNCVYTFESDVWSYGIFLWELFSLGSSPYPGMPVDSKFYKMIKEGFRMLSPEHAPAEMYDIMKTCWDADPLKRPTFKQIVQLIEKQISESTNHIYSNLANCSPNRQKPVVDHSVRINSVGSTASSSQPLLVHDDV

As a reminder, the IC50 is the point on the concentration scale where inhibition reaches its midpoint. As usually defined, the inhibition is the relative decrease from the control value, in per cent. `CN(C)C(=O)c1cc2cnc(Nc3ccc(NC(=O)CCCCCCCN=C=S)cc3)nc2n1C1CCCC1`: the IC50 in the assay with NCI-H1299 is 203 nM. The inhibition in assay [1] was 16%; in assay [2], 21%; in assay [3], 66%; in assay [4], -1%; in [5], 53%; in assay [6] it was 59%. The inhibition in [7] came out at 20%; in assay [8], 11%; in assay [9] it was 40%; in assay [10], 20%; in [11], 54%; in assay [12] it was 1%. Also, the inhibition in [13] was 47%; in [14], 1%; in assay [15], 17%; in assay [16] it was 12%; in assay [17], -7%; in assay [18] it was 5%. Besides, the inhibition worked out at 1% in the assay filed under Homo sapiens and 30% in assay [19].
